This note sets out measurements from ChEMBL document CHEMBL3632513, “Synthesis of donepezil-based multifunctional agents for the treatment of Alzheimer's disease” (Bioorg Med Chem Lett, 2015).

One data set deals with Acetylcholinesterase (Electrophorus electricus, UniProt O42275). The data set is described as follows: Inhibition of electric eel AChE using acetylthiocholine iodide as substrate preincubated for 15 mins by Ellman's method. (In general: In Ellman's method for cholinesterases, released thiocholine reacts with DTNB.)
Acetylcholinesterase, sequence (O42275 whole entry): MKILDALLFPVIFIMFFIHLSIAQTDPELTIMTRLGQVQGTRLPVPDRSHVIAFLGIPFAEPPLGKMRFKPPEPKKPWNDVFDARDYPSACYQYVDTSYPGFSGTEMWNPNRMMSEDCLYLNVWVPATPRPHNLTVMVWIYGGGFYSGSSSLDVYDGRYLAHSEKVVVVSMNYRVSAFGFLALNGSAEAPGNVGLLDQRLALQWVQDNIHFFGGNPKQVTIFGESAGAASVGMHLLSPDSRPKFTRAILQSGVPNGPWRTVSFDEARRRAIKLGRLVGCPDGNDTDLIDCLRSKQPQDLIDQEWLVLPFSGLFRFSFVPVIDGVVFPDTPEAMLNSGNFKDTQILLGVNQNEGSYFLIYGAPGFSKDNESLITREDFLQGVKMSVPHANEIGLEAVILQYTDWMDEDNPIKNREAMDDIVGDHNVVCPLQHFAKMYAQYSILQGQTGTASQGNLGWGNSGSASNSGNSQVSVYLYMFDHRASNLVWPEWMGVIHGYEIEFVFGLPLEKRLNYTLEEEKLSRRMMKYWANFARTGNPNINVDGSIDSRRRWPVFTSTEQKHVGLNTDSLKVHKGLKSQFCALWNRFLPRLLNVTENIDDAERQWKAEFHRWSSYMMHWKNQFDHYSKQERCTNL
The target of another data set is Cholinesterase (Equus caballus, UniProt P81908). Nature of the data set: Inhibition of equine serum BuChE using butyrylthiocholine iodide as substrate preincubated for 15 mins by Ellman's method.
Cholinesterase, sequence (P81908 whole entry): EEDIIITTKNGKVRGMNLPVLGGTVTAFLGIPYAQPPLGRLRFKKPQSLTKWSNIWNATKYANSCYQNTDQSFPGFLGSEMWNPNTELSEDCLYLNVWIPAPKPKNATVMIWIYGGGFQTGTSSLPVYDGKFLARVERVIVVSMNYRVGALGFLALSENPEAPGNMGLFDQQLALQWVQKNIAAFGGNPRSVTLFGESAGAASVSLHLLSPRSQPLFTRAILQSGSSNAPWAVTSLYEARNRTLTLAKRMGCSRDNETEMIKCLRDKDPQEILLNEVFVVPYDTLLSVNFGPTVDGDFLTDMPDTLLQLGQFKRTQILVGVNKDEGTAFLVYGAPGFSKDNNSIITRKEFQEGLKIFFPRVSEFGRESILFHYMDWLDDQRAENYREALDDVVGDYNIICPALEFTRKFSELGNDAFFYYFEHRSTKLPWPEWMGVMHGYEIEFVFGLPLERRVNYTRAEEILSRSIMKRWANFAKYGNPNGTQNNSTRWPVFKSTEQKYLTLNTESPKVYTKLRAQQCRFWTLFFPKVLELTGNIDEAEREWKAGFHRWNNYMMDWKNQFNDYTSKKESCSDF
Data set [1] can be described thus: Selectivity ratio of IC50 for equine BuChE to IC50 for electric eel AChE. A digest of the protocol:
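Both IC50 values come from Ellman's method, using AChE from electric eel and BuChE from equine serum. Selectivity for AChE is calculated as IC50(BuChE)/IC50(AChE).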

Data set [2] addresses Amyloid-beta precursor protein (Homo sapiens) (UniProt P05067). The data set is described as follows: Inhibition of self-induced amyloid beta (1-42) aggregation (unknown origin) at 25 uM after 48 hrs by thioflavin T fluorescence method. Put shortly: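 Thioflavin T fluorometric assay of self-induced Aβ1–42 aggregation, with test compounds and the curcumin reference each at 25. Results are reported as percent inhibition of aggregation.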

Data set [3] is described as follows: Antioxidant activity assessed as DPPH scavenging activity at 10 to 60 ug/ml after 30 mins.
Data set [4] deals with Acetylcholinesterase (Electrophorus electricus) (UniProt O42275). The data set is described as follows: Mixed-type of inhibition in electric eel AChE at 0.5 to 2 uM by Lineweaver-Burk plot method.
Acetylcholinesterase (Electrophorus electricus), sequence (O42275 24-633 limits assumed): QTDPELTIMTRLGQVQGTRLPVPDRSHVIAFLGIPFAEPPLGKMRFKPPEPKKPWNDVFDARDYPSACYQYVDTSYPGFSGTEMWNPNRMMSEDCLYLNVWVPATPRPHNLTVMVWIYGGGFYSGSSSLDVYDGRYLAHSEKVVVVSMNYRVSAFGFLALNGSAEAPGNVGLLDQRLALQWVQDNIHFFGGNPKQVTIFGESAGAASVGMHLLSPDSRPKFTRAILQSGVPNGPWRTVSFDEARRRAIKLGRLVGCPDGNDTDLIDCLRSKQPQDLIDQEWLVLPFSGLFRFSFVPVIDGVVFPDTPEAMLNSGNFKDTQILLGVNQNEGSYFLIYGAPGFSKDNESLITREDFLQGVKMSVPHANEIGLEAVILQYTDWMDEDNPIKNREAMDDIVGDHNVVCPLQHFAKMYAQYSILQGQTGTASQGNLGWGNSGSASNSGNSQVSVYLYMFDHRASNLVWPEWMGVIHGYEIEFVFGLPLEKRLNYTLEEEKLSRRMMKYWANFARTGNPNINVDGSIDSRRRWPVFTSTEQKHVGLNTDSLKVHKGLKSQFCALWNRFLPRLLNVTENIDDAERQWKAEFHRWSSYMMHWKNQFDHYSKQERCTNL
Data set [5] in a line: Metal chelating activity of the compound assessed as Zn2+ complex formation after 20 mins by UV-vis spectrophotometry. In kind it is physicochemical.
Data set [6] is described as follows: Lipophilicity, log P of the compound by […]. To be noted: octanol/water. It counts as physicochemical.
Data set [7] concerns the target Cholinesterase (Equus caballus) (UniProt P81908). The data set is described as follows: Mixed-type of inhibition in equine BuChE at 10 to 40 uM by Lineweaver-Burk plot method.
Data set [8] has the same target. Nature of the data set: Non-competitive inhibition in equine BuChE at 10 to 40 uM by Lineweaver-Burk plot method.

≈ marks a conversion by molar mass, not a printed value. Calls of active or inactive are those of the source. The calls are words filed in the database; no cut-off is given here.

Amyloid-beta precursor protein (Homo sapiens), sequence (P05067 whole entry): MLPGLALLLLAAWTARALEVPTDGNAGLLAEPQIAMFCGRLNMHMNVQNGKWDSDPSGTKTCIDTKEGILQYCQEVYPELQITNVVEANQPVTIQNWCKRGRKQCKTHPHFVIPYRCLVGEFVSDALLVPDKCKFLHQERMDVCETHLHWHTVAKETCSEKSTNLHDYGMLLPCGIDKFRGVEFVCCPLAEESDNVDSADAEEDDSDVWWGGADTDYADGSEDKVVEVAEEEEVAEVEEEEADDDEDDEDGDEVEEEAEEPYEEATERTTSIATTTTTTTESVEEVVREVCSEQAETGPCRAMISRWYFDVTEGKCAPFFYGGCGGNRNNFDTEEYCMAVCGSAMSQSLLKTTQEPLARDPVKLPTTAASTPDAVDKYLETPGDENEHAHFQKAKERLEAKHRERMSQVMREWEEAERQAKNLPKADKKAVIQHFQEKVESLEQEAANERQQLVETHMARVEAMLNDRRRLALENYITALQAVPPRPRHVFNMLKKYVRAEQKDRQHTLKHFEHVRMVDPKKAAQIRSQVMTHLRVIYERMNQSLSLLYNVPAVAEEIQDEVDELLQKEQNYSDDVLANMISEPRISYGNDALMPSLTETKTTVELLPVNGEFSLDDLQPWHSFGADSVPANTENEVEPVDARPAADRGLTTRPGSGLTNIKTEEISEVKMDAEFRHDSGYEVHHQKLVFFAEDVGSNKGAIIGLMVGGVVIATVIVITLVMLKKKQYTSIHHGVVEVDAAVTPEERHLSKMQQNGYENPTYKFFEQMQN
Cholinesterase (Equus caballus), sequence (P81908 whole entry): as the sequence (P81908 whole entry) above

On to `COc1cc2c(cc1OC)C(=O)C(C(=O)Nc1ccccc1F)C2` (centres undefined), for which the IC50 – broadly, the concentration needed to halve the response being measured – against Acetylcholinesterase stood at 80 nM; on Cholinesterase, 3210 nM; in data set [3], 75.68 µg/mL (≈ 230 µM). In [1], the Ratio IC50 is 40.1. In addition, the inhibition (usually the drop in the measured response relative to a control, in per cent) in data set [2] turned out to be 55.3%. Moreover, the inhibition result in data set [4] was “Active”. For the same molecule, the outcome in data set [5] was Active. Also, the logP (in general, a log measure of how a compound divides between an organic and an aqueous phase) in [6] turned out to be 2.36.
As for `COc1cc2c(cc1OC)C(=O)C(C(=O)Nc1cccc(F)c1)C2` (centres undefined), the IC50 against Acetylcholinesterase came to 247 nM; against Cholinesterase it was 2250 nM; in [3] it was 58.11 µg/mL (≈ 176 µM). For the same molecule, the Ratio IC50 in [1] turned out to be 9.1. In data set [2], this molecule gave an inhibition of 38.7%. The logP in data set [6] is 2.36.
Take `CCc1ccccc1NC(=O)C1Cc2cc(OC)c(OC)cc2C1=O` (centres undefined): the values for the half-maximal inhibitory concentration (IC50) (against Acetylcholinesterase; against Cholinesterase; in data set [3]) were 860 nM, 6290 nM and 55 µg/mL (≈ 162 µM), respectively. In addition, the Ratio IC50 in [1] came out at 7.3. Also, the inhibition in data set [2] came to 21.8%. The logP in data set [6] came to 3.11.
Take `COc1cc2c(cc1OC)C(=O)C(C(=O)Nc1ccccc1)C2` (centres undefined): the values for the concentration for half-maximal inhibition (IC50) (against Acetylcholinesterase; against Cholinesterase; in [3]) were 920 nM, 3150 nM and 61.28 µg/mL (≈ 197 µM), respectively. Moreover, the Ratio IC50 in data set [1] amounted to 3.4. In [2], this molecule had an inhibition of 14.3%. Besides, the lipophilicity (logP) in data set [6] was 2.2.
Turning to `COc1cc2c(cc1OC)C(=O)C(C(=O)Nc1cccc(C)c1)C2` (centres undefined), the results for the IC50 (on Acetylcholinesterase; at Cholinesterase; in data set [3]) were 770 nM, 2240 nM and 55.83 µg/mL (≈ 172 µM), respectively. The Ratio IC50 in data set [1] turned out to be 2.9. This molecule showed an inhibition in data set [2] of 19.1%. In data set [6], this molecule returned a lipophilicity (logP) of 2.69.
For the molecule `COc1cc2c(cc1OC)C(=O)C(C(=O)Nc1ccccc1Cl)C2` (centres undefined), the values for the 50% inhibitory concentration (IC50) (at Acetylcholinesterase; on Cholinesterase; in data set [3]) were 300 nM, 7100 nM and 65.92 µg/mL (≈ 191 µM), respectively. For the same molecule, the Ratio IC50 in [1] is 23.7. In data set [2], the inhibition was 40.4%. In addition, in [6], the logP came to 2.76.
Regarding `COc1cc2c(cc1OC)C(=O)C(C(=O)Nc1cccc(Cl)c1)C2` (centres undefined), the half-inhibitory concentration (IC50) against Acetylcholinesterase worked out at 470 nM; at Cholinesterase it was 2240 nM; in data set [3] it was 76.32 µg/mL (≈ 221 µM). Moreover, in data set [1], the Ratio IC50 is 4.8. The molecule also returned an inhibition in data set [2] of 37.4%. In [6], this molecule had a logP of 2.76.
For `Cc1c(C)c2c(c(C)c1O)CCC(C)(C(=O)O)O2` (centres undefined) [TROLOX], the half-inhibitory concentration (IC50) in data set [3] was 20.87 µg/mL (≈ 83.4 µM).
As to `CCc1cccc(NC(=O)C2Cc3cc(OC)c(OC)cc3C2=O)c1` (centres undefined), the results for the concentration for half-maximal inhibition (IC50) (on Acetylcholinesterase; against Cholinesterase; in [3]) were 670 nM, 2980 nM and 64.11 µg/mL (≈ 189 µM), respectively. Moreover, in data set [1], the Ratio IC50 was determined as 4.4. In [2], the inhibition is 27.4%. Moreover, the logP in data set [6] was 3.11.
As for `COc1cc2c(cc1OC)C(=O)C(C(=O)Nc1ccc(C)cc1)C2` (centres undefined), the IC50 stood at 840 nM against Acetylcholinesterase, 2500 nM against Cholinesterase and 67.82 µg/mL (≈ 208 µM) in data set [3]. In addition, the Ratio IC50 in data set [1] came to 3.2. This molecule also displayed an inhibition in [2] of 26.8%. The lipophilicity (logP) in data set [6] is 2.69.
For `CCOc1ccc(NC(=O)C2Cc3cc(OC)c(OC)cc3C2=O)cc1` (centres undefined), the IC50 was 580 nM against Acetylcholinesterase, 2610 nM against Cholinesterase and 48.16 µg/mL (≈ 136 µM) in data set [3]. Further, the Ratio IC50 in data set [1] worked out at 4.5. For the same molecule, in [2], the inhibition was 40.8%. The same molecule came in with a logP in [6] of 2.42.
As to `COc1ccccc1NC(=O)C1Cc2cc(OC)c(OC)cc2C1=O` (centres undefined), the concentration for half-maximal inhibition (IC50) against Acetylcholinesterase stood at 700 nM; against Cholinesterase it was 4810 nM; in [3], 45.76 µg/mL (≈ 134 µM). Further, the Ratio IC50 in [1] was determined as 6.9. For the same molecule, the inhibition in data set [2] stood at 25.6%. For the same molecule, the log partition coefficient (logP) in [6] was determined as 2.08.
Take `CCOc1cccc(NC(=O)C2Cc3cc(OC)c(OC)cc3C2=O)c1` (centres undefined): the IC50 at Acetylcholinesterase was determined as 780 nM; against Cholinesterase it was 3870 nM; in data set [3], 44.89 µg/mL (≈ 126 µM). For the same molecule, in [1], the Ratio IC50 amounted to 5. In addition, in [2], the inhibition stood at 28.3%. The logP in [6] was 2.42.
With `COc1ccc(NC(=O)C2Cc3cc(OC)c(OC)cc3C2=O)cc1` (centres undefined), the 50% inhibitory concentration (IC50) was 530 nM against Acetylcholinesterase, 2900 nM against Cholinesterase and 49.47 µg/mL (≈ 145 µM) in data set [3]. Further, the Ratio IC50 in data set [1] worked out at 5.5. Moreover, in data set [2], the inhibition is 34.5%. Further, the logP in data set [6] was 2.08.
As for `COc1cc2c(cc1OC)C(=O)C(C(=O)Nc1ccc(F)cc1)C2` (centres undefined), the values for the half-inhibitory concentration (IC50) (against Acetylcholinesterase; on Cholinesterase; in [3]) were 110 nM, 2650 nM and 54.96 µg/mL (≈ 167 µM), respectively. Moreover, the Ratio IC50 in [1] was 24.1. This molecule came in with an inhibition in data set [2] of 45.4%. The molecule also yielded a logP in data set [6] of 2.36.
As for `COc1cc2c(cc1OC)C(=O)C(C(=O)Nc1ccc(Br)cc1)C2` (centres undefined), the IC50 at Acetylcholinesterase came out at 140 nM; against Cholinesterase it was 3660 nM; in data set [3], 72.14 µg/mL (≈ 185 µM). For the same molecule, the Ratio IC50 in [1] amounted to 26.1. Also, the inhibition in [2] worked out at 47.6%. This molecule also displayed a lipophilicity (logP) in [6] of 3.03.
As for `CCOc1ccccc1NC(=O)C1Cc2cc(OC)c(OC)cc2C1=O` (centres undefined), the IC50 at Acetylcholinesterase turned out to be 770 nM; on Cholinesterase, 6620 nM; in data set [3], 63.67 µg/mL (≈ 179 µM). Further, the Ratio IC50 in data set [1] is 8.6. Besides, the inhibition in [2] amounted to 38.1%. The same molecule gave a logP in [6] of 2.42.
On to `COc1cccc(NC(=O)C2Cc3cc(OC)c(OC)cc3C2=O)c1` (centres undefined), for which the half-maximal inhibitory concentration (IC50) stood at 540 nM at Acetylcholinesterase, 2100 nM on Cholinesterase and 38.94 µg/mL (≈ 114 µM) in data set [3]. In addition, the Ratio IC50 in data set [1] is 3.9. In data set [2], this molecule gave an inhibition of 30.2%. Further, the inhibition entry in data set [7] and in data set [8] was “Active” each time. For the same molecule, the result in data set [5] was Active. The molecule further registered a logP in data set [6] of 2.08.
Take `COc1cc2c(cc1OC)C(=O)C(C(=O)Nc1cccc(Br)c1)C2` (centres undefined): the results for the half-maximal inhibitory concentration (IC50) (at Acetylcholinesterase; at Cholinesterase; in [3]) were 330 nM, 2430 nM and 58.88 µg/mL (≈ 151 µM), respectively. Besides, the Ratio IC50 in data set [1] amounted to 7.4. The same molecule gave an inhibition in data set [2] of 31.9%. The molecule further gave a logP in data set [6] of 3.03.
Turning to `COc1cc2c(cc1OC)C(=O)C(C(=O)Nc1ccccc1Br)C2` (centres undefined), the IC50 against Acetylcholinesterase came to 120 nM; at Cholinesterase it was 3400 nM; in data set [3], 65.44 µg/mL (≈ 168 µM). Moreover, the Ratio IC50 in data set [1] was 28.3. In data set [2], this molecule came in with an inhibition of 52.8%. The same molecule gave a logP in data set [6] of 3.03.
In the case of `COc1cc2c(cc1OC)C(=O)C(C(=O)Nc1ccc(Cl)cc1)C2` (centres undefined), the results for the IC50 (on Acetylcholinesterase; on Cholinesterase; in data set [3]) were 500 nM, 4400 nM and 56.76 µg/mL (≈ 164 µM), respectively. For the same molecule, the Ratio IC50 in [1] was 8.8. Also, in data set [2], the inhibition came to 38.2%. Besides, the log partition coefficient (logP) in data set [6] was 2.76.
Regarding `COc1cc2c(cc1OC)C(=O)C(C(=O)Nc1ccccc1C)C2` (centres undefined), the IC50 at Acetylcholinesterase was determined as 360 nM; on Cholinesterase, 3060 nM; in data set [3] it was 43.74 µg/mL (≈ 134 µM). The Ratio IC50 in data set [1] was determined as 8.5. In addition, the inhibition in data set [2] turned out to be 40.3%. Also, the lipophilicity (logP) in [6] stood at 2.69.
Regarding `Cc1c(C)c2c(c(C)c1O)CC[C@@](C)(CCC[C@H](C)CCC[C@H](C)CCCC(C)C)O2` [ALPHA-TOCOPHEROL], in data set [3], the IC50 came to 31.74 µg/mL (≈ 73.7 µM).
On to `CCc1ccc(NC(=O)C2Cc3cc(OC)c(OC)cc3C2=O)cc1` (centres undefined), for which the figures for the IC50 (at Acetylcholinesterase; at Cholinesterase; in data set [3]) were 650 nM, 2960 nM and 76.15 µg/mL (≈ 224 µM), respectively. The Ratio IC50 in [1] came to 4.6. For the same molecule, in data set [2], the inhibition was found to be 32.1%. This molecule registered a logP in data set [6] of 3.11.
